Measured values gathered from unrelated publications.
Compare with care: the assays were run in different laboratories.
Target: Myotonin-protein kinase (DMPK, Homo sapiens, UniProt Q09013)
Sequence (Q09013 1-629, as in one of the studies): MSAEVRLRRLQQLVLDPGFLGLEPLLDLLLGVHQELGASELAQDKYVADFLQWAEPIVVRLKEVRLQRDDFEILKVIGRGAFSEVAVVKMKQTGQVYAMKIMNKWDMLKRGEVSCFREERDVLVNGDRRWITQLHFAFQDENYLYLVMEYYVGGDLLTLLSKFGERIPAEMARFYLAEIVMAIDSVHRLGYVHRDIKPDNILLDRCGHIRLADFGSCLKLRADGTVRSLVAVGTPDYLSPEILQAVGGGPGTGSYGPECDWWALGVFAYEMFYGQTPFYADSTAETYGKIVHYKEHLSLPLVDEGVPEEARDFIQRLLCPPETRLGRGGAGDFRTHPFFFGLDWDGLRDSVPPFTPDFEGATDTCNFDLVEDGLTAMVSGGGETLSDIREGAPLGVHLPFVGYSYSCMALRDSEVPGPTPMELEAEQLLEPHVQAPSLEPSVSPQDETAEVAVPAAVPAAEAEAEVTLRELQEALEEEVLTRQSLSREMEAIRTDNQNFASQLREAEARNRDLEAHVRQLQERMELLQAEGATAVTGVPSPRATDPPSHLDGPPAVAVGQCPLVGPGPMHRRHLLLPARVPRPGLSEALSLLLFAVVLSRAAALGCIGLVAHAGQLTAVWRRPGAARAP

SMILES | assay | conditions | measurement | value
CC(C)(C)c1cc(C=C(C#N)C#N)cc(Br)c1O | enzyme activity, inhibitor | 0.5 µM | remaining activity | 96.9%
COc1ncccc1-c1cnn2ccc(N3CCN(C(=O)OC(C)C)CC3)nc12 | binding, competition with immobilised ligand | 1 µM | remaining binding | 98%
Cc1nn(C)cc1-c1nc2c(N3CCN(Cc4ccc(Cl)cc4)CC3)c(Cl)cnc2[nH]1 | binding, competition with immobilised ligand | 1 µM | remaining binding | 100%
Cn1cc(-c2cc(F)cc(N3CCn4c(cc5c4CCCC5)C3=O)c2CO)cc(Nc2ccc(N3CCN(C4COC4)CC3)cn2)c1=O | enzyme activity, inhibitor | 0.1 µM | inhibition | -7%
C#Cc1n[nH]c2c(-c3cn([C@@H](C)c4ccccc4)c(=O)[nH]c3=O)cc(F)cc12 | enzyme activity, inhibitor | 0.1 µM | inhibition | -4%
Nc1ncc(-c2nc(N3CCOCC3)nc(N3CCOCC3)n2)c(C(F)F)n1 | binding, competition with immobilised ligand | 10 µM | remaining binding | 76%
Cn1cc(-c2cccc(N3CCc4c(sc5c4CC(C)(C)C5)C3=O)c2CO)cc(Nc2ccncn2)c1=O | enzyme activity, inhibitor | 1 µM | inhibition | -4%
Cn1cncc1[C@](O)(COc1ccc(C#N)cc1-c1ccc(OC(F)(F)F)cc1)c1ccc(C#N)cc1 | cell-free assay, competition with immobilised ligand | 1 µM | remaining binding | 98%
C#Cc1n[nH]c2c(-c3cn([C@@H](C)c4ccccn4)c(=O)[nH]c3=O)cc(F)cc12 | enzyme activity, inhibitor | 0.1 µM | inhibition | 3.2%
O=c1[nH]c2ccccc2n1C1CCN(Cc2ccc(-c3[nH]c4cc5ncnc5cc4nc3-c3ccccc3)cc2)CC1 | cell-free assay | 0.5 µM | remaining signal | 98%
